According to ChEMBL document CHEMBL3259663, “3-Amido-3-aryl-piperidines: A Novel Class of Potent, Selective, and Orally Active GlyT1 Inhibitors” (ACS Med Chem Lett, 2014):
In brackets after ≈: the same amount, converted by molar mass. Activity calls are given as the source filed them. The calls are words filed in the database; no cut-off is given here.

Columns and labels:
[1] = target: T1, Sodium- and chloride-dependent glycine transporter 2 (Homo sapiens, UniProt Q9Y345); assay: Inhibition of human GlyT2 expressed in cells assessed as [3H]glycine uptake; format: cell-based
T1 sequence (Q9Y345 whole entry): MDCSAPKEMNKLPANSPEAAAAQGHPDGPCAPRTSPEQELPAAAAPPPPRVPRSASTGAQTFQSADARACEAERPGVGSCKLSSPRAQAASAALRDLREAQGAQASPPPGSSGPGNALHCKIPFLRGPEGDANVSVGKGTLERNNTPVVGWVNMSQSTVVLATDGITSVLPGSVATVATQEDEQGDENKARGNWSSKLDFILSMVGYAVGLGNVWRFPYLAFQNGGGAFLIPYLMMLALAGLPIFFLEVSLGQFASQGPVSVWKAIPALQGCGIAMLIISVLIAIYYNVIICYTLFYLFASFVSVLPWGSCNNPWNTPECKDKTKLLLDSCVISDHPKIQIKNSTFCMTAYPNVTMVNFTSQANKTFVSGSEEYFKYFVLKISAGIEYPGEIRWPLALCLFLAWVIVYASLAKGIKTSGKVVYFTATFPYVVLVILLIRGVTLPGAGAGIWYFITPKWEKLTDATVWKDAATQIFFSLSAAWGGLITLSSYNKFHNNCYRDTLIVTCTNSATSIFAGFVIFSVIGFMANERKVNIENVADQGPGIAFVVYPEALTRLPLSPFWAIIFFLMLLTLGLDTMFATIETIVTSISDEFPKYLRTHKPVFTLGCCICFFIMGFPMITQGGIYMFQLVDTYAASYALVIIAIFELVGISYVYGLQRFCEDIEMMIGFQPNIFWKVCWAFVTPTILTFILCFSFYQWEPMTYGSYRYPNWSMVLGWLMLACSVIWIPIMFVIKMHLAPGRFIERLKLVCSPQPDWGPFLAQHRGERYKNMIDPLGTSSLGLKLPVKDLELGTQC

Mus musculus = assay: Inhibition of L687414-induced hyperlocomotion in po dosed mouse assessed horizontal activity at 8 ng/ml plasma concentration; format: functional, organism-based
[2] = Solubility of the compound at pH 6.5 by lyophilization solubility assay; format: physicochemical; conditions: buffer
Outline: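 Lyophilization solubility assay. DMSO solution of compound is lyophilized, dissolved in 0.05 M phosphate buffer pH 6.5, stirred 1 h, then shaken 2 h.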

hERG (KCNH2) = hERG (KCNH2) (Homo sapiens, UniProt Q12809); assay: Inhibition of human ERG channel by Patch clamp assay
[3] = Half life in mouse at 7.7 mg/kg, po; format: ADME, organism-based; set-up: dose 7.7 mg/kg, route oral; conditions: in vivo
Outline: (§1)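 Mouse PK after a 7.7 mg/kg oral dose. Brain/plasma ratio taken at 1.5 h. Values are the average of two independent experiments.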

[4] = Permeability of the compound by PAMPA; format: physicochemical; conditions: read-out: permeability
Cytochrome P450 2D6 = Cytochrome P450 2D6 (Homo sapiens, UniProt P10635); assay: Inhibition of CYP2D6 (unknown origin); format: ADME
[5] = Ratio of drug level from brain to plasma in mouse at 7.7 mg/kg, po after 1.5 hrs; format: ADME, organism-based; set-up: dose 7.7 mg/kg, route oral; conditions: brain and plasma, read-out: BPR; outline: as §1
Cytochrome P450 2C19 = Cytochrome P450 2C19 (Homo sapiens, UniProt P33261); assay: Inhibition of CYP2C19 (unknown origin); format: ADME
MDR1A (P-gp) = assay: Efflux ratio of permeability in pig LLC-PK1 cells expressing mouse MDR1A; format: ADME, cell-based, Sus scrofa
Outline: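 Efflux ratio measured in LLC-PK1 cells stably expressing human MDR1 or mouse MDR1A.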

Sequence of Cytochrome P450 2C19 (P33261 whole entry): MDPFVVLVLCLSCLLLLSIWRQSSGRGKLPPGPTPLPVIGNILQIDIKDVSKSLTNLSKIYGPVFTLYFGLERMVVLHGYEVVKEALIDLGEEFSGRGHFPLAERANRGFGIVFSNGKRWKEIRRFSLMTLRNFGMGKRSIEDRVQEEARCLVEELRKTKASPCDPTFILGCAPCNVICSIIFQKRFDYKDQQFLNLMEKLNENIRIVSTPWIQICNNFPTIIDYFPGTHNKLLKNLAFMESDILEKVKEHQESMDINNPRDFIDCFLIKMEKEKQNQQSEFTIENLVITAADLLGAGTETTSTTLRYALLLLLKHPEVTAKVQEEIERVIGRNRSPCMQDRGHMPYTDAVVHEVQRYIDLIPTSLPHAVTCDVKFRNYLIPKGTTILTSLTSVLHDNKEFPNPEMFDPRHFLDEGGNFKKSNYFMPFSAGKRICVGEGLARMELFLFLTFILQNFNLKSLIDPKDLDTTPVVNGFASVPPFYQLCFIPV
Sequence of Cytochrome P450 2D6 (P10635 whole entry): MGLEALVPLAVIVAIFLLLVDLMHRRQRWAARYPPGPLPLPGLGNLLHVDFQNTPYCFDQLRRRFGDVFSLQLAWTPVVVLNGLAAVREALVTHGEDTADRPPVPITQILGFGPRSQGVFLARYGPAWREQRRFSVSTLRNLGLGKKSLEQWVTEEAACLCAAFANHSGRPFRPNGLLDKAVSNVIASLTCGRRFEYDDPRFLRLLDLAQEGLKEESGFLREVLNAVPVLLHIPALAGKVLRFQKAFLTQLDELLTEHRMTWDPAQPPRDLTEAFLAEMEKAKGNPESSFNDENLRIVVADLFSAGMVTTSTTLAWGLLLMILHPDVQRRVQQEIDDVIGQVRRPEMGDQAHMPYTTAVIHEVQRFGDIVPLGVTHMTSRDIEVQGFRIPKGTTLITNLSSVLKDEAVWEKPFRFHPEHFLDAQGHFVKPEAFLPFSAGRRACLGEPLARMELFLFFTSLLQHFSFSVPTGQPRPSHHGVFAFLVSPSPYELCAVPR
Sequence of hERG (KCNH2) (Q12809 whole entry): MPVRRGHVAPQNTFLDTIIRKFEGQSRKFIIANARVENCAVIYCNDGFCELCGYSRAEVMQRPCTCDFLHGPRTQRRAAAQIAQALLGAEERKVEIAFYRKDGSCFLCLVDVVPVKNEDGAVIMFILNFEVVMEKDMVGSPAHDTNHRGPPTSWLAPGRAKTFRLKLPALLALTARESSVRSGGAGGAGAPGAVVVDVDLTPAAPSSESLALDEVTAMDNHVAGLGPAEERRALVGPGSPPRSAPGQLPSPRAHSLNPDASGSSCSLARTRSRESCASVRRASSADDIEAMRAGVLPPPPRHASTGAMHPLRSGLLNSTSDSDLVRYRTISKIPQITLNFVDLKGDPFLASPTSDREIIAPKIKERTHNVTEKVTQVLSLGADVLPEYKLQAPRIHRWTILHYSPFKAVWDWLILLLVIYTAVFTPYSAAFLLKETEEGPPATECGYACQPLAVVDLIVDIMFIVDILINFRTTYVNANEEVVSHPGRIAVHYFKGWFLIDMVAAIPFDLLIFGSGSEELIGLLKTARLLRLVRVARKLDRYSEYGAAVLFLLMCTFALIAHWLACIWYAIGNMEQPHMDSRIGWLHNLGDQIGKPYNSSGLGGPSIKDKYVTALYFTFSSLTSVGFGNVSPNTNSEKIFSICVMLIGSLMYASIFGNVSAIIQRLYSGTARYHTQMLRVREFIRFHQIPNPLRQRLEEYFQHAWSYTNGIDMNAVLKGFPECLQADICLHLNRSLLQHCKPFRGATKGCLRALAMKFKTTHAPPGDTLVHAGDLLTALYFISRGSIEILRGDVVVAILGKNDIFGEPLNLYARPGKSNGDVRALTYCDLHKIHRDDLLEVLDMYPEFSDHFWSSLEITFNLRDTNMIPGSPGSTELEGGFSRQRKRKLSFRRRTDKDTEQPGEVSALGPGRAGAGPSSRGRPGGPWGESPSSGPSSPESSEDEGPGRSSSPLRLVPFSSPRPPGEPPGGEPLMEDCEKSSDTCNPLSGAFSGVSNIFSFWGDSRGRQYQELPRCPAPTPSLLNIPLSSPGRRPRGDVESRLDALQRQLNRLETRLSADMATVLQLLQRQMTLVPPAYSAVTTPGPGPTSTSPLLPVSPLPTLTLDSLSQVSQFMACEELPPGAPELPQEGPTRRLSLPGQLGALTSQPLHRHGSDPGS

EC50 [1]: 15 µM
solubility [2]: 147 µg/mL (≈ 335 µM)
half-life [3]: 4.2 h
Papp [4]: 7.4 ×10⁻⁶ cm/s
IC50 (Cytochrome P450 2D6): 16 µM
Kp at 1.5 h [5]: 4.3
IC50 (Cytochrome P450 2C19): 46 µM
efflux ratio (MDR1A (P-gp)): 1.5
Compound: COc1cc(C(F)(F)F)cc(SC)c1C(=O)N[C@@]1(c2ccccc2)CCCN(C)C1
inhibition (Mus musculus): Active
IC20 (hERG (KCNH2)): 5.4 µM
